Tested on: MS2 coat protein
Experiment: apparent Kd, MS2 coat protein; higher = weaker binding; RNA-MaP array; FMN 200 µM where present
Summary of the method: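 Binding was read on Illumina sequencing-chip clusters where stalled E. coli RNA polymerase had transcribed each design. A titration of SNAP-549-labelled MS2 coat protein began at 0.7 or 1.5 nM and doubled to 3 µM, once without ligand and once with constant ligand, in 100 mM Tris-HCl pH 7.5, 80 mM KCl, 4 mM MgCl2, BSA, DTT, yeast tRNA and Tween-20. The apparent Kd is the median of filtered per-cluster binding-curve fits, based on green signal normalised to red-channel RNA signal and control-cluster median Fmax.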

[1] = designed as: OFF switch for flavin mononucleotide, no ligand
[2] = ligand present: flavin mononucleotide, designed as: OFF switch for flavin mononucleotide
[3] = designed as: ON switch for flavin mononucleotide, no ligand
[4] = ligand present: flavin mononucleotide, designed as: ON switch for flavin mononucleotide

Row | Sequence | apparent Kd [1] [nM] | apparent Kd [2] [nM] | apparent Kd [3] [nM] | apparent Kd [4] [nM]
1 | CUUUUGUGAGGAUAUCAGUAGUAAAAAAAUAAAAUUACUACUGAGAAGGUACAUGAGGAUCACCCAUGUUCCUC | 14.2 | 17.6 | – | –
2 | CUGUUCCAUGUAGGAUAUGCAUAUUCUCAUUAUGCAGAAGGACAUGAGGAUCACCCAUGUAUGUUAUUAUCAUAUGUUACAUGU | 34.3 | 241 | – | –
3 | AUCAGCUCGUGAGGAUAUACAUCACUGCUUCGGCAGUGUGGUAAGGUCACAUGAGGAUCACCCAUGUAGAAGGCACGAGCUGAU | 13.1 | 279 | – | –
4 | GUCGUGUGAGGAUAUGAUUGUACGGCAGACUAGCGUCUGCUUCAGAAGGCACAUGAGGAUCACCCAUGUUUGUC | 18.6 | 34.4 | – | –
5 | CUUUUGUGAGGAUAUUCGUAGUAAAUAAAUAAAAUUAUUACGGAGAAGGCACAUGAGGAUCACCCAUGUUCCUU | 17.1 | 50.3 | – | –
6 | CUGGGAUCAGUAGGAUAUGCCGGACAUGAGGAUCACCCAUGUAAGGCGUGCUUCCCUCGCGUGCGGCAGAAGGGCUGCAUCACA | 32.7 | 35.4 | – | –
7 | UUCGUGCAGCGUUGCUGUACGCGUACAUGAGGAUCACCCAUGUAGGAUAUGGUACGCUUUGCGUGCUAGAAGGAUAUGGAGAGG | 15.2 | 18.9 | – | –
8 | CAUGUACGUGAGGAUAUGGUGGCGACGAGCCGGCUAGAAGGCACAACAUGAGGAUCACCCAUGUCUUGGAUCUA | 114 | 374 | – | –
9 | GGUGCUAUGUAGAAGGCAGAUCUGAUUCAGAUCUGAGGAUAUACAUGAGGAUCACCCAUGUUAUGCACCAGCACGAGAGUGCAC | 7.57 | 13.3 | – | –
10 | ACUUGUGAAGGAUAUACUGGCGACAUGCGCUCAACACGCGCACAUGAGGAUCACCCAUGUAGAAGGUCAAACAU | 24.7 | 34.8 | – | –
11 | AGAAACUACGAGAAGGACAUGUGAAAAGCCGCAAACAUGAGGAUCACCCAUGUAGGAUAUCGUAGUUUCAGGAUCGUGAGAUCA | 54.6 | 442 | – | –
12 | CCGAAUAUGCAGGAUAUCGUAUCGGAAACGAUACGAGAAGGGCAAACAUGAGGAUCACCCAUGUUCCUUAACGG | 18.6 | 20.2 | – | –
13 | AGCAAAUCAGGAUAUGUACUGGACGACAUGAGGAUCACCCAUGUGAUUCAGUGCGCGAGAACAGAAGGGAUUCGCU | 17.4 | 42.8 | – | –
14 | UGAUCUAUGUAGAAGGCCCAUAUCUAUAUUUAGGGAGGAUAUACAUGAGGAUCACCCAUGUAUAGAGCGGGUGGACCCGUCACU | 74.1 | 185 | – | –
15 | AUUGGUUAAGGAUAUCCCUUAGCAGACAUGAGGAUCACCCAUGUCGUCAUGAGGCCAGGCGGAGAAGGUGACUAAU | 55.4 | 35.8 | – | –
16 | CGCAAGUCAGGAUAUUCGACUGGUAAAUCAGUGGAUCAGUAGGAGAAGGGACAUGAGGAUCACCCAUGUAUGUA | 43.2 | 51.2 | – | –
17 | GUGCAAUGAGGAUAUACGUUGGUGGGCAUCUGUGUGCUCCUACAUGAGGAUCACCCAUGUAGAAGGCAUGUCAC | 12.5 | 15.8 | – | –
18 | UUGAUGUCAUCAGGAUAUAGUAUUUAAGACAUAUCUUCUUUCAAACAUGAGGAUCACCCAUGUCGCUAGAAGGGAUGAUUGAUU | 17.3 | 15.3 | – | –
19 | CAGGUAGACUGAGGAUAUACAUGACUUAGUCUAUCUAGGUCUAAAAUCACAUGAGGAUCACCCAUGUAGAAGGCAGUCUGCCUG | 17.6 | 24.2 | – | –
20 | AUAUGAAAGAUAGGAUAUACUGAGGUUGAAUGGGUAGAAGGAUCGAUAGGGAAGAAUACAUGAGGAUCACCCAUGUUGUGGAUU | – | – | 81.7 | 51.9
21 | GCUUGUAGAGGAUAUACGAGGGCCCGAGCGGAUAACACCGCACAUGAGGAUCACCCAUGUAGAAGGCUACCACC | 25.3 | 284 | – | –
22 | ACCUUACAUGAGGAUCACCCAUGUCAGGAUAUCUCGGGCGGCUGGAGACCAGCCGCCCAGAGAAGGGACGAGGA | 14.4 | 15.6 | – | –
23 | GAAGCGCUGGAGAAGGGUGAUCAAGUUAUAAACGUGUACAUGAGGAUCACCCAUGUCAGGGAAUCGCAGGAUAUCCAGCUGAAC | – | – | 315 | 42.9

Source: the EternaBench riboswitch data
